Our source for the Ki, Activity and Kb values is ChEMBL document CHEMBL3784997 (J Med Chem, 2016).

The target of assay [1] is T1, Adenosine receptor A2b (Homo sapiens, UniProt P29275).
T1 sequence (P29275 whole entry): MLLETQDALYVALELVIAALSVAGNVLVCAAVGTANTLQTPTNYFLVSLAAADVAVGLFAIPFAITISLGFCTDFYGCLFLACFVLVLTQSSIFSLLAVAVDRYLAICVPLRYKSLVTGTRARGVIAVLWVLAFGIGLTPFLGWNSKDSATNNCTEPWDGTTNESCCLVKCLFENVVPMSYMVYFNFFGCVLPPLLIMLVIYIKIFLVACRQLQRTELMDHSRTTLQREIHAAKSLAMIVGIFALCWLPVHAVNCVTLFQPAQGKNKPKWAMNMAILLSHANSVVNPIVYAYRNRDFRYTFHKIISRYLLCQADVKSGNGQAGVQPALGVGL
As to the kind of experiment: Displacement of [3H]OSIP339391 from human recombinant Adenosine A2B receptor expressed in HEK293 cells after 60 mins. It is filed as cell-based. (In general: Loss of bound radioactivity is the signal in a displacement assay; it reports binding, not function.)

In assay [2] the target is T1, Adenosine receptor A2b. The experiment in a line: Displacement of [3H]DPCPX from human Adenosine A2B receptor expressed in HEK293 cells after 30 mins. It is filed as cell-based.
Assay [3] concerns the target Adenosine receptor A2a (Homo sapiens) (UniProt P29274). As to the kind of experiment: Displacement of [3H]ZM241385 from human Adenosine A2A receptor expressed in HeLa cells at 1 uM after 30 mins. In kind it is cell-based. The method, boiled down: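 Membranes from HeLa cells expressing human A2A were labelled with 3 nM [3H]ZM241385, with non-specific binding defined by 50 µM NECA, and incubated at 25 °C for 30 min. The value is percent displacement of specific binding at 1 µM test compound (n = 2).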

Assay [4] concerns the target T2, Adenosine receptor A1 (Homo sapiens) (UniProt P30542).
T2 sequence (whole entry): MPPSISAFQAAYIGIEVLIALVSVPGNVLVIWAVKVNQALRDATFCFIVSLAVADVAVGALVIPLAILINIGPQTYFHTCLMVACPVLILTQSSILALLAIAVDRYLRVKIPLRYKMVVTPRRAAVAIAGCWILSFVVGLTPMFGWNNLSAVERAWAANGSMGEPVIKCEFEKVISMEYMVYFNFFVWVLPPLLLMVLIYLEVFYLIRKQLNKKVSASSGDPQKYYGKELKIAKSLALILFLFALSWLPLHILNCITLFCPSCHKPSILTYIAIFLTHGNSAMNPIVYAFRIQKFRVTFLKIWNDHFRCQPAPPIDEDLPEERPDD
As to the kind of experiment: Displacement of [3H]DPCPX from human Adenosine A1 receptor expressed in CHO cells at 1 uM after 60 mins. It is filed as cell-based. The method, boiled down:
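Competition binding on membranes from CHO cells expressing human A1, labelled with 2 nM [3H]DPCPX. Non-specific binding was defined with 10 µM R-PIA, and incubation was at 25 °C for 60 min. The value is percent inhibition of specific binding at 1 µM test compound (n = 2, average).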

The target of assay [5] is T3, Adenosine receptor A3 (Homo sapiens) (UniProt P0DMS8).
T3 sequence (whole entry): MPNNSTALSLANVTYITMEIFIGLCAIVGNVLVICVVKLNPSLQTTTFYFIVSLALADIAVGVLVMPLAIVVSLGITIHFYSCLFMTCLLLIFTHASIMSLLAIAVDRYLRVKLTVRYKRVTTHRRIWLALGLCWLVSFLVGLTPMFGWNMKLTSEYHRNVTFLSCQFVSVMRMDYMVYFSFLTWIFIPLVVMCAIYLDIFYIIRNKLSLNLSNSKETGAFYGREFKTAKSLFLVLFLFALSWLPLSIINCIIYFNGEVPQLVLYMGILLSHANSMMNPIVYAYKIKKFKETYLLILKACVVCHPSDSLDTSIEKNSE
As to the kind of experiment: Displacement of [3H]NECA from human Adenosine A3 receptor expressed in HeLa cells at 1 uM after 180 mins.

For another assay, the target named is T4, Adenosine receptor A3 (Homo sapiens, UniProt P0DMS8).
T4 sequence (P0DMS8 whole entry): T3 sequence (whole entry)
The experiment in a line: Displacement of [3H]NECA from human Adenosine A3 receptor expressed in HeLa cells after 180 mins.

Assay [6] deals with T5, Adenosine receptor A2b (Homo sapiens) (UniProt P29275).
T5 sequence (whole entry): T1 sequence (P29275 whole entry)
As to the kind of experiment: Displacement of [3H]DPCPX from human Adenosine A2B receptor expressed in HEK293 cells at 1 uM after 30 mins. It is filed as cell-based. The method, boiled down: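 Membranes from HEK-293 cells expressing human A2B were labelled with 35 nM [3H]DPCPX, with non-specific binding defined by 400 µM NECA, and incubated at 25 °C for 30 min.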

The target in assay [7] is T5, Adenosine receptor A2b (Homo sapiens). As to the kind of experiment: Antagonist activity at human Adenosine A2B receptor expressed in HEK293 cells assessed as inhibition of NECA-induced cAMP production preincubated for 15 mins followed by NECA addition measured after 15 mins by enzyme immunoassay. It is filed as functional, cell-based. The method in brief: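 HEK293 cells seeded at 10000 cells/well and grown at 37 °C, 5% CO2 in EMEM F-12 with 10% FCS and 1% L-glutamine. After washing, cells were preincubated 15 min at 37 °C with compound and 30 µM rolipram in EMEM-F12/25 mM HEPES pH 7.4. NECA was then added for 15 min at 37 °C. cAMP was read by enzyme immunoassay after kit lysis; n = 3, each in duplicate.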
A general note: cAMP levels reflect the balance of adenylyl cyclase and phosphodiesterase activity.

Chain of Adenosine receptor A2a (Homo sapiens) (P29274 whole entry): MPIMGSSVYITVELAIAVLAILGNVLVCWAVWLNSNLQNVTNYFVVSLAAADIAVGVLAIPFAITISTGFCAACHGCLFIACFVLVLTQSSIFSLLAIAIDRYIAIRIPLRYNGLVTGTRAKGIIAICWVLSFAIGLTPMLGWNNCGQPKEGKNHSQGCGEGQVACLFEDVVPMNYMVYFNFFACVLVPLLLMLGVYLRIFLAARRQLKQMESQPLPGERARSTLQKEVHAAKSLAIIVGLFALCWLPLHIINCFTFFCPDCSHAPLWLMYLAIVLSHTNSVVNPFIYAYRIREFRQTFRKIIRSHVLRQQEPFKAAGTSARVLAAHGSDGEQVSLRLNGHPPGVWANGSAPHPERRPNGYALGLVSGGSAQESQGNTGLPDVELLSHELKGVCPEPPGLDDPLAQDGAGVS

For orientation: Ki means the dissociation constant of the complex between target and ligand, obtained from inhibition or displacement. For `CC(=O)NCCNc1nc(-c2ccccc2)nc2nc(C(=O)N3CCN(CCCc4ccccc4)CC3)[nH]c12`, the Ki at Adenosine receptor A2b [1] is 0.5 nM.
At Adenosine receptor A2b [2], `CC1=C(C(=O)OC(C)C)C(c2ccsc2)n2ncnc2N1` (racemic) gave a Ki of 817 nM. The Activity in assay [3] came out at 2%; in assay [4], 3%; in assay [5], 5%.
`CCOC(=O)C1=C(C)Nc2nc3ccccc3n2C1c1ccco1` (racemic) registered a Ki on Adenosine receptor A2b [2] of 12 nM. Also, the Activity in assay [3] is 14%; in assay [4] it was 5%; in assay [5], 1%.
Regarding `CC1=C(C(=O)OC(C)C)C(c2ccoc2)n2ncnc2N1` (racemic), at Adenosine receptor A2b [2], the Ki was 350 nM. Moreover, the values for the Activity in assay [3], in assay [4] and in assay [5] were 2%, 2% and 20%, respectively.
Take `CC1=C(C(=O)OC(C)C)C(c2cccs2)n2c(nc3ccccc32)N1` (racemic): at Adenosine receptor A2b [2], the Ki stood at 371 nM. Besides, the Activity amounted to 17% in assay [3], 1% in assay [4] and 3% in assay [5].
The matching figures for `CCOC(=O)C1=C(C)Nc2nc3ccccc3n2C1c1ccoc1` (racemic): 20.6 nM, 11%, 7% and 1%.
At Adenosine receptor A2b [2], `CCOC(=O)C1=C(C)Nc2nc3ccccc3n2C1c1cccs1` (racemic) returned a Ki of 485 nM. For the same compound, the Activity in assay [3] is 16%; in assay [4], 8%; in assay [5], 1%.
Consider `CCOC(=O)C1=C(C)Nc2nccn2C1c1cccs1` (racemic), for which the Ki on Adenosine receptor A3 came to 4610 nM. The results for the Activity in assay [3], in assay [4] and in assay [6] were 2%, 2% and 8%, respectively.
`CC1=C(C(=O)OC(C)C)C(c2ccoc2)n2c(nc3ccccc32)N1` (racemic) came in with a Ki on Adenosine receptor A2b [2] of 11.4 nM. In addition, the results for the Activity in assay [3], in assay [4] and in assay [5] were 22%, 12% and 2%, respectively.
In general, Kb refers to the equilibrium dissociation constant of an antagonist, usually derived from a functional assay. Turning to `CC1=C(C(=O)OC(C)C)C(c2ccco2)n2ncnc2N1` (racemic), the Ki at Adenosine receptor A2b [2] amounted to 55.6 nM. Moreover, the values for the Activity in assay [3], in assay [4] and in assay [5] were 5%, 2% and 2%, respectively. For the same compound, in assay [7], the Kb is 266 nM.
With `CCOC(=O)C1=C(C)Nc2ncnn2C1c1ccoc1` (racemic), on Adenosine receptor A2b [2], the Ki came to 602 nM. For the same compound, the Activity worked out at 1% in assay [3], 2% in assay [4] and 4% in assay [5].
The corresponding values for `CCOC(=O)C1=C(C)Nc2ncnn2C1c1ccsc1` (racemic) are 699 nM, 21%, 3% and 2%.
With `CC1=C(C(=O)OC(C)C)C(c2ccco2)n2c(nc3ccccc32)N1` (racemic), the values for the Activity in assay [3], in assay [4] and in assay [5] were 25%, 20% and 2%, respectively. Further, the Kb in assay [7] was 27 nM.
